In general, Kd refers to the constant that tells how readily two partners part at equilibrium. In general, stoichiometry N refers to a count of units in the complex or per binding partner.

Data set [1] is described as follows: FT-IR / 2D IR correlation spectroscopy, thermal dependence. In kind it is physicochemical. The settings on record: ^13C-Crcen-MLT complex.
Another data set deals with human centrin 2 (Hscen2). The note with it: 30 °C, pH 6.5; compared to Crcen-MLT and CaM-MLT; ref [16]; cited from earlier work.
The subject of the next data set is tumor. The note with it: ref [23],[24]; cited from earlier work.
Data set [2] has as its target T1, Crcen (Chlamydomonas reinhardtii centrin) (Chlamydomonas reinhardtii, UniProt P05434). Kind of data set: Isothermal titration calorimetry of Crcen-MLT interaction. In kind it is binding. The note with it: ITC, pH 7.4, 25 °C. In outline: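 Unlabeled recombinant centrin was expressed in E. coli, purified, and quantified by ε280 = 1,490 M⁻¹ cm⁻¹. The acetylated, amidated test peptide was dialysed against 0.1 N HCl to remove TFA, then against buffer. 120 μM peptide was injected sequentially into 10 μM centrin in 50 mM Hepes, 150 mM NaCl, 4 mM CaCl₂, 4 mM MgCl₂, pH 7.4, 25 °C. Data were fitted to a one-site binding model.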

A further data set has as its system calmodulin (CaM). The settings on record: literature statement; cited from earlier work.
Data set [3] has as its target T1, Crcen (Chlamydomonas reinhardtii centrin). Kind of data set: X-ray crystal structure of Crcen-MLT complex. The settings on record: PDB 3QRX, 2.30 Å, 4 Ca^2+ ions, Crcen-MLT 1:1.5 molar ratio. In kind it is binding.
The subject of the next data set is human centrin 3. The settings on record: compared to Hscen2-MLT (Kd 62.5 nM); ref [16],[25]; cited from earlier work.
The next data set deals with CaM (calmodulin). The settings on record: cited from earlier work.
For data set [4] the following is noted: holo-Crcen; ref [11]; cited from earlier work.
The conditions of data set [5]: ref [12]; cited from earlier work.
For data set [6], the target named is melittin (Apis mellifera) (UniProt P01501). The note with it: cited from earlier work.
Sequence of melittin (Apis mellifera) (P01501 44-70): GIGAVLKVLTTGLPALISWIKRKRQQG
In data set [7] the target is Chlamydomonas reinhardtii centrin (Chlamydomonas reinhardtii) (UniProt P05434). Kind of data set: ITC. Background: Isothermal titration calorimetry measures the heat released or taken up as one component is titrated into another.
Sequence of Chlamydomonas reinhardtii centrin (Chlamydomonas reinhardtii) (P05434 whole entry): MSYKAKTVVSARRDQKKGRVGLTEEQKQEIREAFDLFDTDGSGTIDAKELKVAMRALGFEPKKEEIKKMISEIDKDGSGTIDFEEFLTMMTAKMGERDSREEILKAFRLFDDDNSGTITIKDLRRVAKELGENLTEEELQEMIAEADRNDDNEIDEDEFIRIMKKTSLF

“Also recorded” adds a separate entry of the source.

T1 sequence (P05434 2-169): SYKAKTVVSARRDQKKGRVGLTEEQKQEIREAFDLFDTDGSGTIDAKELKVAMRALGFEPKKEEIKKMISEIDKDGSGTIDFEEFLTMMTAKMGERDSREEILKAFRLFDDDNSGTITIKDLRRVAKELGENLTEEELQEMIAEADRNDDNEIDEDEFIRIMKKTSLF
Sequence of Melittin (Ac-…-NH2) (peptide) (P01501 44-69): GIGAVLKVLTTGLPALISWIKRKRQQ
Sequence of human centrin 2 (P41208 2-172): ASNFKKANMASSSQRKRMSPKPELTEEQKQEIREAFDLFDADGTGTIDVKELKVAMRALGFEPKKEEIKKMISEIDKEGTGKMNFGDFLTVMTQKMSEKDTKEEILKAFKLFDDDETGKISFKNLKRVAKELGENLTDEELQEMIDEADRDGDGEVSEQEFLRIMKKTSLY

Consider `CC[C@H](C)[C@H](NC(=O)CNC(C)=O)C(=O)NCC(=O)N[C@@H](C)C(=O)N[C@H](C(=O)N[C@@H](CC(C)C)C(=O)N[C@@H](CCCCN)C(=O)N[C@H](C(=O)N[C@@H](CC(C)C)C(=O)N[C@H](C(=O)N[C@H](C(=O)NCC(=O)N[C@@H](CC(C)C)C(=O)N1CCC[C@H]1C(=O)N[C@@H](C)C(=O)N[C@@H](CC(C)C)C(=O)N[C@H](C(=O)N[C@@H](CO)C(=O)N[C@@H](Cc1c[nH]c2ccccc12)C(=O)N[C@H](C(=O)N[C@@H](CCCCN)C(=O)N[C@@H](CCCNC(=N)N)C(=O)N[C@@H](CCCCN)C(=O)N[C@@H](CCCNC(=N)N)C(=O)N[C@@H](CCC(N)=O)C(=O)N[C@@H](CCC(N)=O)C(N)=O)[C@@H](C)CC)[C@@H](C)CC)[C@@H](C)O)[C@@H](C)O)C(C)C)C(C)C` [MLT], for which the “conformational change of MLT in the complex” value in [1] is recorded as “increased helicity”. For the same compound, the “enthalpy change, Hscen2-MLT” value in the data set with human centrin 2 (Hscen2) is “much more favorable for binding”. Besides, in the data set with tumor, the cytotoxicity result is given as “cytotoxicity” and the “effect on tumor growth” value is listed as “inhibitory effect on tumor growth”. For the same compound, in data set [2], the “thermodynamic driving force of complex formation” value is recorded as “driven by entropy; also recorded: driven entropically”, the ΔG was -11.1 kcal/mol and the ΔS is 28.0 cal/mol∙K. Besides, the “n (binding stoichiometry)” value in data set [2] (one-site binding model) is on record as 1.38 ± 0.01. In addition, the ΔHb in data set [2] (exothermic) was -2.73 ± 0.07 kcal/mol. In the data set with calmodulin (CaM), the “inhibition of calmodulin (CaM) activity” value was “potent inhibitor”. The “binding site in crystal structure” value in data set [3] is recorded as “interacts with the C-terminal domain of Crcen; also recorded: limits its interaction to the C-terminal domain of centrin”. The “affinity, human centrin 3-MLT, fold higher than Hscen2-MLT” value with human centrin 3 is 2–3 fold. In the data set on CaM (calmodulin) (BtCaM, 25 °C, pH 7.0, ref [14]), the “thermodynamic driving force of complex formation, CaM” value is given as “driven by entropy”. For the same compound, the “dissociation constant (Kd), holo-CaM” value on CaM (calmodulin) (holo-CaM-MLT, 1:1 molar ratio, ref [14],[15],[17]) was “low nanomolar range”. Also, the Kd on CaM (calmodulin) (read-out: Kd, apo-CaM, ref [17],[18]) is roughly 10 µM.

“Crcen: Chlamydomonas reinhardtii centrin (Swiss Protein Database accession number P05434), EF-hand calcium binding protein”: the “Tm (transition temperature)” value in data set [4] is 112.1 °C. Moreover, in data set [5], the “shift of amide I’ peak maximum with temperature, unlabeled Crcen” value was 2.5 cm⁻¹.

Take human centrin 2 (from UniProt P41208): the Kd in [6] is 62.5 nM.

In [7], Melittin (Ac-…-NH2) (peptide) came in with an equilibrium dissociation constant (Kd) of 7.41 nM, a dH of -2.73 kcal/mol and a stoichiometry N of 1.38.

These data come from paper PMC3204214 (Proteins, 2011).
